The source made the active and inactive calls.
Tests used:
[1] = Volume of distribution at steady state in rhesus monkey at 3 mg/kg, iv and 10 mg/kg, po; format: ADME, organism-based, Macaca mulatta; details: in vivo, read-out: Vdss
Summary of the method: (§1)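 Rhesus pharmacokinetics: 3 mg/kg iv and 10 mg/kg po, HCl salt. Clp, t1/2, Vdss, Cmax, AUC, oral t1/2 and %F reported.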

[2] = Cmax in rhesus monkey at 3 mg/kg, iv and 10 mg/kg, po; format: ADME, organism-based, Macaca mulatta; details: in vivo; summary of the method: as §1
[3] = Half life in rhesus monkey at 3 mg/kg, iv and 10 mg/kg, po; format: ADME, organism-based, Macaca mulatta; details: in vivo; summary of the method: as §1
[4] = Plasma clearance in rhesus monkey at 3 mg/kg, iv and 10 mg/kg, po; format: ADME, organism-based, Macaca mulatta; summary of the method: as §1
[5] = AUC in rhesus monkey at 3 mg/kg, iv and 10 mg/kg, po; format: ADME, organism-based, Macaca mulatta; details: plasma; summary of the method: as §1
[6] = Half life in rhesus monkey at 10 mg/kg, po; format: ADME, organism-based, Macaca mulatta; set-up: dose 10 mg/kg, route oral; details: in vivo
[7] = Bioavailability in rhesus monkey at 3 mg/kg, iv and 10 mg/kg, po; format: ADME, organism-based, Macaca mulatta; details: in vivo; summary of the method: as §1
[8] = biological target: Nitric oxide synthase, inducible (Homo sapiens, UniProt P35228); experiment: Inhibition of human iNOS expressed in HEK293 cells assessed as inhibition of nitric oxide production after 18 hrs using 2,3-diaminonaphthalene by fluorescence assay; format: cell-based
Summary of the method: (§2)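 HEK293 cells grown to ~70% confluence in DMEM/10% FBS with pen/strep, transiently transfected with 10 μg human or murine iNOS plasmid plus Fugene 6 for 4 h at 37 °C, 10% CO2. Cells replated at 5e5 cells/mL and dosed with compound at once; 1400W (100 μM final) as positive control. After 18 h, DAN (10 μg/mL final) in HCl (0.1 N final) added for 20 min at room temperature. Fluorescence read after NaOH (0.12 N final).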

[9] = biological target: Nitric oxide synthase 1 (Homo sapiens, UniProt P29475); experiment: Inhibition of human nNOS expressed in HEK293 cells assessed as inhibition ionomycin induced nitric oxide production incubated for 24 hrs measured after 18 hrs of ionomycin challenge using 2,3-diaminonaphthalene by fluorescence assay; format: cell-based
Summary of the method: (§3)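 HEK293 cells transfected for 4 h at 37 °C with human nNOS (10 μg) or human eNOS (15 μg) plasmid (Fugene 6, 3:1). Cells replated at 5e5 cells/mL and dosed with compound at once; SEITU (100 μM final) as positive control. After 24 h, cells activated with A23187 (83 nM final) for eNOS or ionomycin (30 μM final) for nNOS. NO read 18 h later as nitrite-DAN fluorescence.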

[10] = Half life in mouse at 10 mg/kg, po; format: ADME, organism-based; set-up: dose 10 mg/kg, route oral; details: in vivo
[11] = species: Homo sapiens; experiment: Ratio of IC50 for human eNOS to EC50 for human iNOS
[12] = Plasma clearance in mouse at 3 mg/kg, iv and 10 mg/kg, po; format: ADME, organism-based
[13] = tested on: Mus musculus; experiment: Inhibition of LPS-induced iNOS activation in BALB/c mouse assessed as plasma nitrate levels administered via oral gavage before LPS challenge measured after 6 to 8 hrs using 2,3-diaminonaphthalene by fluorescence assay; format: functional
Summary of the method: (§4)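 Male BALB/c mice dosed by oral gavage (90% PEG/5% Tween 80/5% PVP + 0.5% w/v CMC) immediately before LPS (10 mg/kg ip in 0.9% NaCl). Mice killed at 6 h. EDTA plasma analysed for nitrate and drug levels; nitrite measured by DAN fluorescence.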

[14] = biological target: T1, Nitric oxide synthase, inducible (Mus musculus, UniProt P29477); experiment: Inhibition of mouse iNOS expressed in HEK293 cells assessed as inhibition of nitric oxide production after 18 hrs using 2,3-diaminonaphthalene by fluorescence assay; format: cell-based; summary of the method: as §2
T1 sequence (P29477 whole entry): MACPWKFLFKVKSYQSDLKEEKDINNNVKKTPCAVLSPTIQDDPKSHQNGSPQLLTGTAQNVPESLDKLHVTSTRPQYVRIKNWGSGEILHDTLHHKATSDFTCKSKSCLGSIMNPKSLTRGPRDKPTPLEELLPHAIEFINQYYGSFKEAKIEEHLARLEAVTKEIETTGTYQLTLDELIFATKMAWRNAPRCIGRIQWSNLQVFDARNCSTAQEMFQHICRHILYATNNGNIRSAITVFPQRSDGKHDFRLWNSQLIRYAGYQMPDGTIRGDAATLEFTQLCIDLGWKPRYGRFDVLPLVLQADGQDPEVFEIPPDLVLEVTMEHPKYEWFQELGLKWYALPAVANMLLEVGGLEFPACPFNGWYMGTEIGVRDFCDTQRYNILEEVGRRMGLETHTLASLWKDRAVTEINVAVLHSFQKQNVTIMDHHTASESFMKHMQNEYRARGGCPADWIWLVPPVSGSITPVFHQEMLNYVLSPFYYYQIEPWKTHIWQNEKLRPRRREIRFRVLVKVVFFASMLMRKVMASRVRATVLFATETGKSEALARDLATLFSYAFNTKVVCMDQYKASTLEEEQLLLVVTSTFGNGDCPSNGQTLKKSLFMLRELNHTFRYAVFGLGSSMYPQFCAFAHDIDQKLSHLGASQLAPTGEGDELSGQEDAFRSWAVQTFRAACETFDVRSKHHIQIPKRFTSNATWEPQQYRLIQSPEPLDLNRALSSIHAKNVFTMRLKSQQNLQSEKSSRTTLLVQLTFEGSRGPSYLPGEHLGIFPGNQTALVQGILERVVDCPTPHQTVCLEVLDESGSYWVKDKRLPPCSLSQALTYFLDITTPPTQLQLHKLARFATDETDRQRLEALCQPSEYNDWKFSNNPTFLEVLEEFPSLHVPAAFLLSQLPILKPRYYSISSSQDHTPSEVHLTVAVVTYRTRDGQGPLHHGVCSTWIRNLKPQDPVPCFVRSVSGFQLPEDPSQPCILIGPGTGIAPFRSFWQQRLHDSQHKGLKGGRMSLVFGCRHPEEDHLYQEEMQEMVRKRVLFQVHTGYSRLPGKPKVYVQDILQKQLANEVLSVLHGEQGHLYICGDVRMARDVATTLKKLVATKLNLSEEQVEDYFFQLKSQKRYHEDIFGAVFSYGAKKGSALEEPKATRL

[15] = biological target: T2, Nitric oxide synthase 3 (Homo sapiens, UniProt P29474); experiment: Inhibition of human eNOS expressed in HEK293 cells assessed as inhibition A23187 induced nitric oxide production incubated for 24 hrs measured after 18 hrs of […] challenge using 2,3-diaminonaphthalene by fluorescence assay; format: cell-based; summary of the method: as §3
T2 sequence (P29474 whole entry): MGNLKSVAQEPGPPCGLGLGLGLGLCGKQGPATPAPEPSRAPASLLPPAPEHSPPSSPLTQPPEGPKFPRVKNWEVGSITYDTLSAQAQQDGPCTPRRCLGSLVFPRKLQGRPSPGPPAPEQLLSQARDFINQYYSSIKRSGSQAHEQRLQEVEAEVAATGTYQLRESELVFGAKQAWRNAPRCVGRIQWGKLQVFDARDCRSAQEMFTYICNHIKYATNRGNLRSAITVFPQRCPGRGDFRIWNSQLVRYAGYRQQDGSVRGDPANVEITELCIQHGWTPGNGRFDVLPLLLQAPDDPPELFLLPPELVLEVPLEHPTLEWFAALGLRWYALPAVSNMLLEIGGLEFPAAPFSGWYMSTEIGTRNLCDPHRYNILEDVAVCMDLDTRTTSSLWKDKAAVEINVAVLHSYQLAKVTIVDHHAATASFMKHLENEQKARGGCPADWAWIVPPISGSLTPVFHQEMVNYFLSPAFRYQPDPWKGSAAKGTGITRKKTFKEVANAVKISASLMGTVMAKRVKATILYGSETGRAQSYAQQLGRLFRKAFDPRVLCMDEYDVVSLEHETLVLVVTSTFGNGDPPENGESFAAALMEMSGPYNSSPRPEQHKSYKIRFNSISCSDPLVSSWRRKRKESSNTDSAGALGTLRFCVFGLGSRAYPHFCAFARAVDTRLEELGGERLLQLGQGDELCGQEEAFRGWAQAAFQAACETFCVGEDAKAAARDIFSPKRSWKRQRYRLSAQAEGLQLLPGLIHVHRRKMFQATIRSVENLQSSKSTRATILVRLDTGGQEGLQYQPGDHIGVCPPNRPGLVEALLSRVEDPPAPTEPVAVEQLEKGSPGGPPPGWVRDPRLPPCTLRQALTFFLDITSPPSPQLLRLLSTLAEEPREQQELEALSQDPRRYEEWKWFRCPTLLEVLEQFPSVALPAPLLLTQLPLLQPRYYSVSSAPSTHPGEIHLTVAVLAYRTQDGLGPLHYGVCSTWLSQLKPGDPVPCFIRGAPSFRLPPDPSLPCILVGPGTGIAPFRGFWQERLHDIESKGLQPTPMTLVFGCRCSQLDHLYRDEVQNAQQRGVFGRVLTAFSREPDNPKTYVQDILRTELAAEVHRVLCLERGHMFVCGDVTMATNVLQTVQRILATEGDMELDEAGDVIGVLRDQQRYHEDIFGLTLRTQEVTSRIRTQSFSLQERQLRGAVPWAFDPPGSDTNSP

[16] = Cmax in mouse at 3 mg/kg, iv and 10 mg/kg, po; format: ADME, organism-based; details: in vivo
[17] = Oral bioavailability in mouse at 10 mg/kg; format: ADME, organism-based; details: in vivo
[18] = Half life in mouse at 3 mg/kg, iv and 10 mg/kg, po; details: in vivo
[19] = AUC in mouse at 3 mg/kg, iv and 10 mg/kg, po; format: ADME, organism-based; details: plasma
[20] = Volume of distribution at steady state in mouse at 3 mg/kg, iv and 10 mg/kg, po; format: ADME, organism-based; details: in vivo, read-out: Vdss
[21] = species: Homo sapiens; experiment: Ratio of IC50 for human nNOS to EC50 for human iNOS
[22] = tested on: Liver; experiment: Half life in mouse liver microsomes assessed as formation of oxidation product and glucuronide conjugate; format: ADME, Microsome
Summary of the method: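 Mouse liver microsomes run under combined phase I oxidation and phase II glucuronide conjugation; half-life reported in minutes.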

[23] = tested on: Mus musculus; experiment: Antiallodynic activity against von Frey hair mechanically stimulated neuropathic pain in mouse Chung model of neuropathic pain assessed as attenuation of tactile allodynia at 30 mg/kg, po bid for 4 days; format: functional, organism-based; set-up: dose 30 mg/kg
Summary of the method: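 Spinal nerve ligation in mice under isoflurane (5% induction, 2-3% maintenance). Von Frey filaments pressed on the paw for up to 10 s. 50% withdrawal threshold derived by Dixon's up-down method. Only mice with baseline thresholds of ~0.2-0.3 g between 5 and 10 days post-surgery were included. Dosing was oral.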

[24] = tested on: Mus musculus; experiment: Inhibition of LPS-induced iNOS activation in BALB/c mouse assessed as plasma nitrate levels at 30 mg/kg administered via oral gavage before LPS challenge measured after 6 to 8 hrs using 2,3-diaminonaphthalene by fluorescence assay relative to control; format: functional; summary of the method: as §4

Chain of Nitric oxide synthase 1 (P29475 whole entry): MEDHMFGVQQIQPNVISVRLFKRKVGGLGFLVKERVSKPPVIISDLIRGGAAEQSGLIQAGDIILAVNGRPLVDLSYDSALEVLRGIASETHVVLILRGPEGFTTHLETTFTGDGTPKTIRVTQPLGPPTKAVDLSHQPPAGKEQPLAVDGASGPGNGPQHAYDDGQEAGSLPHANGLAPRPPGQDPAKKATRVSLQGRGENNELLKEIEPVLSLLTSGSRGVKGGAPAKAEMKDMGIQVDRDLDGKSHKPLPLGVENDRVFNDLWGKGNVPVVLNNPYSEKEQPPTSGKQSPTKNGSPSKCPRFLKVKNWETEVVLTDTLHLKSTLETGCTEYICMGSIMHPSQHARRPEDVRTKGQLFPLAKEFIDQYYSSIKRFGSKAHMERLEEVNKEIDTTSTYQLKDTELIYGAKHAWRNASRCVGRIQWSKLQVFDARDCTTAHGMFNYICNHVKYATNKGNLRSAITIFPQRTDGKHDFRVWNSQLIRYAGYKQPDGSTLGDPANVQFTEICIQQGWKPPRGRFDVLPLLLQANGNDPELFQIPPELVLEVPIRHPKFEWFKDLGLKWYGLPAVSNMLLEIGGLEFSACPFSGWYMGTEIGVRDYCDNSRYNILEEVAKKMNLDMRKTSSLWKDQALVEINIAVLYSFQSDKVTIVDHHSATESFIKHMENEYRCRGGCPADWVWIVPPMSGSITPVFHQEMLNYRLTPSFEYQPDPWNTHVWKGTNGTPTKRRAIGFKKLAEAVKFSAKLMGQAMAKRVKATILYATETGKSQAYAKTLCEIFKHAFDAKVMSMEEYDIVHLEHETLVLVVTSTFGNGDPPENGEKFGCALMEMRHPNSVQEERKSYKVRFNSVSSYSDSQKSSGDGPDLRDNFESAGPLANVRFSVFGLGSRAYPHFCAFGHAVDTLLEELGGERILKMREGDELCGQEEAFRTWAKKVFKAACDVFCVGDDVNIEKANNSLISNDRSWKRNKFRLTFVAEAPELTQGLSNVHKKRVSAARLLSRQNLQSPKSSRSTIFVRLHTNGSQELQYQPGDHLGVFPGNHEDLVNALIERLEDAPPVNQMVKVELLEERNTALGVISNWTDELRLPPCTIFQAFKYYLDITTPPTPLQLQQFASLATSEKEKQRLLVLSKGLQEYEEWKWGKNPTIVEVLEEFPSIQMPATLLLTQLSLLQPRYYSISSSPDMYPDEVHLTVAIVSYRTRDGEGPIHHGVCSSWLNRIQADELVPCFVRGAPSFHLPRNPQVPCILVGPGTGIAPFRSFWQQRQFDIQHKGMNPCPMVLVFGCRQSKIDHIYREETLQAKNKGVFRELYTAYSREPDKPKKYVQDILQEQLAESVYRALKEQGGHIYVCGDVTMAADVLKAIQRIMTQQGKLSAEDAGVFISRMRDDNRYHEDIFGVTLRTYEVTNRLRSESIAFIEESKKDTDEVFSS
Chain of Nitric oxide synthase, inducible (Homo sapiens, UniProt P35228) (P35228 whole entry): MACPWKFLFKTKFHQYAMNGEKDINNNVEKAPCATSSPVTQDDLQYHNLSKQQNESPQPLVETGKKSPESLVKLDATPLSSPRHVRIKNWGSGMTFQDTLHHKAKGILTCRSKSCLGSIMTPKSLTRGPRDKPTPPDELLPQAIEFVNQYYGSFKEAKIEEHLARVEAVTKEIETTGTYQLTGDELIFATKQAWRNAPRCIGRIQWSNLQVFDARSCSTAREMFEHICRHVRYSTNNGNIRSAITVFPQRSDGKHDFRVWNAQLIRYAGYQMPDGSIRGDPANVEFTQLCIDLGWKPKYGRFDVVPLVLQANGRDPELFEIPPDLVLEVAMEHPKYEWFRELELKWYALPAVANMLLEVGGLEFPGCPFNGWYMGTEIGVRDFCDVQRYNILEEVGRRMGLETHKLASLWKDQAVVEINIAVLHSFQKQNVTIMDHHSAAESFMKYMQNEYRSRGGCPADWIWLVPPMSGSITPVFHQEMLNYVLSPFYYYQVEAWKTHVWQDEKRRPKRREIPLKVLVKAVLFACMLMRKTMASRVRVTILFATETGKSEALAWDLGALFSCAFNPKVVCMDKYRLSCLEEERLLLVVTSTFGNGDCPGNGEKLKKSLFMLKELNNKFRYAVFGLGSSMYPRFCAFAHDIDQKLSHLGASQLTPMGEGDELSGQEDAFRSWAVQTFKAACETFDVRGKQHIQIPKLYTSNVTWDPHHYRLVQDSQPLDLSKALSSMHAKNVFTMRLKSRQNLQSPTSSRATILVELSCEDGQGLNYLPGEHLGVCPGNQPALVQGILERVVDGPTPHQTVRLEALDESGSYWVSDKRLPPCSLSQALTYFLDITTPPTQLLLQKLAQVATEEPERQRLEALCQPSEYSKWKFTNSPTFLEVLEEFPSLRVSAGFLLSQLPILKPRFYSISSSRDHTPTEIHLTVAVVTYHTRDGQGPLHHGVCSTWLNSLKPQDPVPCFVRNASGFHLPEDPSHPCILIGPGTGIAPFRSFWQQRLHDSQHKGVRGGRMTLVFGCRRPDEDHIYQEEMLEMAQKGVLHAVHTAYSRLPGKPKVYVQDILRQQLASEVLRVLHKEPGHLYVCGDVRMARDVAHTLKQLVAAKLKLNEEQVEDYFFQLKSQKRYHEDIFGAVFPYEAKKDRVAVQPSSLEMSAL

| Structure (SMILES) | Vd [1] [L/kg] | Cmax [2] [ng/mL] | half-life [3] [h] | clearance [4] [mL/min/kg] | AUC [5] [ng·h/mL] | half-life [6] [h] | bioavailability [7] [%] | EC50 [8] [µM] | EC50 [9] [µM] | half-life [10] [h] | Ratio EC50 [11] | clearance [12] [mL/min/kg] | EC50 [14] [µM] | EC50 [15] [µM] | Cmax [16] [ng/mL] | bioavailability [17] [%] | half-life [18] [h] | AUC [19] [ng·h/mL] | Vd [20] [L/kg] | Ratio EC50 [21] | further results |
| --- | --- | --- | --- | --- | --- | --- | --- | --- | --- | --- | --- | --- | --- | --- | --- | --- | --- | --- | --- | --- | --- |
| Cl.O=c1cc(Cn2c(C3CC(F)(F)C3)nc3nccnc32)c2cccc(F)c2[nH]1 | 1.8 | 3400 | 6.6 | 8.6 | 21000 | 6.1 | 100 | – | – | – | – | – | – | – | – | – | – | – | – | – | – |
| CC(C)c1nc2ccccc2n1Cc1cc(=O)[nH]c2c(F)c(F)ccc12 | – | – | – | – | – | – | – | 0.8 | 0.65 | 2.6 | 14 | 5.9 | 4.4 | 11.3 | 14000 | 58 | 2.1 | 19300 | 0.7 | 0.8 | ED50 [13]: 6 mg/kg; t1/2 [22]: > 2 h |
| CN1CC[C@]23c4c5ccc(O)c4O[C@H]2[C@@H](O)C=C[C@H]3[C@H]1C5 | – | – | – | – | – | – | – | – | – | – | – | – | – | – | – | – | – | – | – | – | Activity [23]: Active |
| CC(C)Cc1nc2nccnc2n1Cc1cc(=O)[nH]c2c(F)c(F)ccc12.Cl | 19 | 210 | 21 | 18 | 3200 | 15 | 59 | – | – | – | – | – | – | – | – | – | – | – | – | – | – |
| Cc1ncsc1-c1nc2ccccc2n1Cc1cc(=O)[nH]c2c(F)c(F)ccc12 | – | – | – | – | – | – | – | 1.8 | 1.5 | 3.1 | 3.8 | 12 | 10.3 | 6.8 | 3800 | 39 | 2.3 | 5670 | 1.2 | 0.8 | inhibition in vivo at 30 mg/kg [24]: 30%; t1/2 [22]: 1.63 h |

From ChEMBL document CHEMBL1800057, “Discovery of dual inducible/neuronal nitric oxide synthase (iNOS/nNOS) inhibitor development candidate 4-((2-cyclobutyl-1H-imidazo[4,5-b]pyrazin-1-yl)methyl)-7,8-difluoroquinolin-2(1H)-one (KD7332) part 2: identification of a novel, potent, and selective series of benzimidazole-quinolinone …” (J Med Chem, 2010)
